The test system of assay [1] is Plasma. Briefly: Antiplatelet aggregation activity in rabbit platelet-rich plasma assessed as inhibition of arachidonic acid-induced platelet aggregation by turbidimetric based Lumi-aggregometry. In kind it is functional. The following applies: Oryctolagus cuniculus.
Assay [2] relates to Plasma. Briefly: Potency index, ratio of Acetylsalicylic acid IC50 to test compound IC50 for antiplatelet aggregation activity in rabbit platelet-rich plasma assessed as inhibition of arachidonic acid-induced platelet aggregation by turbidimetric aggregometry analysis. The assay is classed as functional, Oryctolagus cuniculus.
Another assay has as its system Macrophomina phaseolina. Put plainly: Antifungal activity against Macrophomina phaseolina assessed as inhibition of fungal growth by agar well diffusion method. In kind it is functional. Background: In agar diffusion tests the substance spreads into inoculated agar from a disc or well.
In assay [3] the test system is Trichoderma reesei. Put plainly: Antifungal activity against Trichoderma reesei assessed as inhibition of fungal growth by agar well diffusion method. In kind it is functional.
Assay [4] relates to Aspergillus niger. Put plainly: Antifungal activity against Aspergillus niger assessed as inhibition of fungal growth by agar well diffusion method. The assay is classed as functional.
The subject of another assay is Escherichia coli. Briefly: Antibacterial activity against Escherichia coli MTCC 443 assessed as inhibition of bacterial growth incubated for 24 hrs by serial dilution method. The assay is classed as functional. In outline: (§1)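 MIC found by serial dilution, with ampicillin as positive control. Strains were Gram-negative E. coli MTCC 443 and Gram-positive B. subtilis MTCC 10619. A first agar diffusion screen of all compounds and the control was run at a fixed 100 μg/mL.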

The test system of another assay is Bacillus subtilis. Briefly: Antibacterial activity against Bacillus subtilis MTCC 10619 assessed as inhibition of bacterial growth incubated for 24 hrs by serial dilution method. The assay is classed as functional. In outline: as §1
For assay [5], the system named is Trichoderma reesei. Briefly: Potency index, ratio of Ketaconazole MIC to test compound MIC for antifungal activity against Trichoderma reesei assessed as inhibition of fungal growth by agar well diffusion method. In kind it is functional.
The test system of assay [6] is Aspergillus niger. Put plainly: Potency index, ratio of Ketaconazole MIC to test compound MIC for antifungal activity against Aspergillus niger assessed as inhibition of fungal growth by agar well diffusion method. The assay is classed as functional.

Converted amounts (≈) assume the structure as drawn. The source made the active and inactive calls. The rule behind the calls is not given here.

Regarding `COc1cc2c(cc1OC)-c1c(OC)c(OCc3ccccc3)cc3c1C(CC2)N(S(=O)(=O)c1cccc(C)c1)CC3` (stereo not given), in the assay on Plasma [1], the IC50 (usually the point on the concentration scale where inhibition reaches its midpoint) was 10.5 µg/mL (≈ 17.9 µM). In addition, the “Ratio IC50” value in the assay with Plasma [2] is given as greater than 2. The MIC (commonly the lowest concentration that inhibits growth of the organism) was determined as 50 µg/mL (≈ 85.4 µM) in the assay with Macrophomina phaseolina, 25 µg/mL (≈ 42.7 µM) in the assay with Trichoderma reesei [3], 50 µg/mL (≈ 85.4 µM) in the assay with Escherichia coli and 25 µg/mL (≈ 42.7 µM) in the assay with Bacillus subtilis. In addition, the outcome in the assay with Aspergillus niger [4] was inactive.

Turning to `COc1cc2c(cc1OC)-c1c(OC)c(OC)cc3c1C(CC2)N(S(=O)(=O)c1ccc(C(C)(C)C)cc1)CC3` (stereo not given), in the assay on Plasma [1], the IC50 was 36.7 µg/mL (≈ 66.4 µM). Further, the MIC was found to be 6.25 µg/mL (≈ 11.3 µM) with Macrophomina phaseolina, 100 µg/mL (≈ 181 µM) with Aspergillus niger [4], 3.12 µg/mL (≈ 5.66 µM) in the assay on Escherichia coli and 12.5 µg/mL (≈ 22.7 µM) in the assay with Bacillus subtilis. For the same molecule, the outcome with Trichoderma reesei [3] was inactive.

Consider `COc1cc2c(cc1OC)-c1c(OC)c(OC)cc3c1C(CC2)N(S(=O)(=O)c1ccc([N+](=O)[O-])cc1)CC3` (stereo not given), for which, in the assay with Plasma [1], the IC50 is 30 µg/mL (≈ 55.5 µM). In addition, the MIC in the assay with Macrophomina phaseolina amounted to 12.5 µg/mL (≈ 23.1 µM); in the assay with Aspergillus niger [4], 50 µg/mL (≈ 92.5 µM). Moreover, the outcome with Trichoderma reesei [3], in the assay with Escherichia coli and in the assay with Bacillus subtilis was inactive.

With `CC(=O)N1CCN(c2ccc(OCC3COC(Cn4ccnc4)(c4ccc(Cl)cc4Cl)O3)cc2)CC1` (stereo not given) [KETOCONAZOLE], the minimal inhibitory concentration (MIC) in the assay on Macrophomina phaseolina stood at 12.5 µg/mL (≈ 23.5 µM); in the assay on Trichoderma reesei [3] it was 6.25 µg/mL (≈ 11.8 µM); in the assay with Aspergillus niger [4] it was 12.5 µg/mL (≈ 23.5 µM).

Turning to `COc1cc2c(cc1OC)-c1c(OCc3ccccc3)c(OC)cc3c1C(CC2)N(S(=O)(=O)c1ccc([N+](=O)[O-])cc1)CC3` (stereo not given), in the assay with Plasma [1], the IC50 is 32.7 µg/mL (≈ 53 µM). Also, the MIC turned out to be 12.5 µg/mL (≈ 20.3 µM) with Macrophomina phaseolina, 25 µg/mL (≈ 40.5 µM) with Aspergillus niger [4], 50 µg/mL (≈ 81.1 µM) in the assay with Escherichia coli and 12.5 µg/mL (≈ 20.3 µM) with Bacillus subtilis. Moreover, the result in the assay on Trichoderma reesei [3] was inactive.

Turning to `COc1cc2c(cc1OC)-c1c(OC)c(OCc3ccccc3)cc3c1C(CC2)N(S(=O)(=O)c1cccc(C(F)(F)F)c1)CC3` (stereo not given), the IC50 in the assay on Plasma [1] turned out to be 7 µg/mL (≈ 10.9 µM). Also, in the assay on Plasma [2], the “Ratio IC50” value was found to be 3. The outcome in the assay with Macrophomina phaseolina and with Aspergillus niger [4] was inactive. In addition, the MIC with Trichoderma reesei [3], in the assay with Escherichia coli and with Bacillus subtilis was 6.25 µg/mL (≈ 9.77 µM) each time. The Ratio with Trichoderma reesei [5] came out at 1.

In the case of `COc1cc2c(cc1OC)-c1c(OC)c(OCc3ccccc3)cc3c1C(CC2)N(S(=O)(=O)c1ccccc1)CC3` (stereo not given), the IC50 with Plasma [1] is 14.7 µg/mL (≈ 25.6 µM). In addition, the Ratio in the assay with Plasma [2] is on record as roughly 3. Moreover, the result in the assay with Macrophomina phaseolina, in the assay with Trichoderma reesei [3], in the assay with Aspergillus niger [4] and in the assay with Escherichia coli was inactive. Besides, the MIC in the assay with Bacillus subtilis is 12.5 µg/mL (≈ 21.9 µM).

In the case of `COc1cc2c(cc1OC)-c1c(OC)c(OCc3ccccc3)cc3c1C(CC2)N(S(=O)(=O)c1ccc(C(C)(C)C)cc1)CC3` (stereo not given), the IC50 with Plasma [1] is 35 µg/mL (≈ 55.7 µM). Also, the MIC in the assay with Macrophomina phaseolina was determined as 25 µg/mL (≈ 39.8 µM); in the assay on Trichoderma reesei [3] it was 50 µg/mL (≈ 79.6 µM); in the assay on Aspergillus niger [4], 6.25 µg/mL (≈ 9.96 µM); in the assay with Bacillus subtilis it was 25 µg/mL (≈ 39.8 µM). Besides, in the assay with Escherichia coli, the outcome was inactive.

Consider `COc1cc2c(cc1OC)-c1c(OC)c(OC)cc3c1C(CC2)N(S(=O)(=O)c1cccc(C(F)(F)F)c1)CC3` (stereo not given), for which the IC50 with Plasma [1] is 9.6 µg/mL (≈ 17 µM). In addition, the Ratio in the assay on Plasma [2] is roughly 3. Besides, the MIC stood at 12.5 µg/mL (≈ 22.2 µM) with Macrophomina phaseolina, 25 µg/mL (≈ 44.4 µM) with Aspergillus niger [4], 25 µg/mL (≈ 44.4 µM) in the assay on Escherichia coli and 100 µg/mL (≈ 177 µM) with Bacillus subtilis. The outcome in the assay with Trichoderma reesei [3] was inactive.

`CC(=O)Oc1ccccc1C(=O)O` [ASPIRIN]: the IC50 in the assay on Plasma [1] turned out to be 21.3 µg/mL (≈ 118 µM).

Regarding `COc1cc2c(cc1OC)-c1c(OC)c(OCc3ccccc3)cc3c1C(CC2)N(S(=O)(=O)c1ccc([N+](=O)[O-])cc1)CC3` (stereo not given), in the assay on Plasma [1], the IC50 came to 30 µg/mL (≈ 48.6 µM). In addition, the MIC turned out to be 12.5 µg/mL (≈ 20.3 µM) with Macrophomina phaseolina, 6.25 µg/mL (≈ 10.1 µM) in the assay with Trichoderma reesei [3], 50 µg/mL (≈ 81.1 µM) with Aspergillus niger [4] and 12.5 µg/mL (≈ 20.3 µM) in the assay on Escherichia coli. Further, in the assay with Trichoderma reesei [5], the Ratio was determined as 1. The outcome in the assay with Bacillus subtilis was inactive.

As to `COc1cc2c(cc1OC)-c1c(OC)c(OC)cc3c1C(CC2)N(S(=O)(=O)c1ccccc1)CC3` (stereo not given), in the assay on Plasma [1], the IC50 turned out to be 15 µg/mL (≈ 30.3 µM). Also, the Ratio in the assay with Plasma [2] is given as roughly 3. Further, the outcome with Macrophomina phaseolina and with Trichoderma reesei [3] was inactive. The MIC with Aspergillus niger [4] is 25 µg/mL (≈ 50.4 µM); in the assay on Escherichia coli it was 12.5 µg/mL (≈ 25.2 µM); with Bacillus subtilis, 50 µg/mL (≈ 101 µM).

For the molecule `COc1cc2c(cc1OC)-c1c(OCc3ccccc3)c(OC)cc3c1C(CC2)N(S(=O)(=O)c1cccc(C)c1)CC3` (stereo not given), the IC50 in the assay on Plasma [1] was found to be 12.7 µg/mL (≈ 21.6 µM). The Ratio was roughly 3 in the assay on Plasma [2] and 1 in the assay on Aspergillus niger [6]. For the same molecule, the MIC in the assay with Macrophomina phaseolina was found to be 25 µg/mL (≈ 42.7 µM); with Trichoderma reesei [3], 12.5 µg/mL (≈ 21.3 µM); in the assay on Aspergillus niger [4] it was 12.5 µg/mL (≈ 21.3 µM); with Escherichia coli it was 3.12 µg/mL (≈ 5.34 µM); with Bacillus subtilis it was 3.12 µg/mL (≈ 5.34 µM).

Consider `COc1cc2c(cc1OC)-c1c(OC)c(OC)cc3c1C(CC2)N(S(=O)(=O)c1cccc(C)c1)CC3` (stereo not given), for which the IC50 with Plasma [1] turned out to be 12.7 µg/mL (≈ 24.8 µM). The Ratio in the assay with Plasma [2] was roughly 3; in the assay with Aspergillus niger [6] it was 1. The result with Macrophomina phaseolina was inactive. Moreover, the MIC with Trichoderma reesei [3] is 12.5 µg/mL (≈ 24.5 µM); in the assay on Aspergillus niger [4], 12.5 µg/mL (≈ 24.5 µM); in the assay on Escherichia coli, 6.25 µg/mL (≈ 12.3 µM); in the assay on Bacillus subtilis it was 25 µg/mL (≈ 49.1 µM).

`COc1cc2c(cc1OC)-c1c(OCc3ccccc3)c(OC)cc3c1C(CC2)N(S(=O)(=O)c1ccc(C(C)(C)C)cc1)CC3` (stereo not given): in the assay with Plasma [1], the IC50 stood at 35 µg/mL (≈ 55.7 µM). The outcome in the assay with Macrophomina phaseolina, in the assay with Trichoderma reesei [3] and with Bacillus subtilis was inactive. Further, the values for the MIC in the assay on Aspergillus niger [4] and with Escherichia coli were 12.5 µg/mL (≈ 19.9 µM) and 6.25 µg/mL (≈ 9.96 µM), respectively. Further, in the assay with Aspergillus niger [6], the Ratio worked out at 1.

Consider `COc1cc2c(cc1OC)-c1c(OCc3ccccc3)c(OC)cc3c1C(CC2)N(S(=O)(=O)c1cccc(C(F)(F)F)c1)CC3` (stereo not given), for which the 50% inhibitory concentration (IC50) in the assay on Plasma [1] came to 8 µg/mL (≈ 12.5 µM). In addition, the Ratio in the assay on Plasma [2] is listed as roughly 3. Further, the MIC was 12.5 µg/mL (≈ 19.5 µM) with Macrophomina phaseolina; 25 µg/mL (≈ 39.1 µM) in the assay on Trichoderma reesei [3]; 25 µg/mL (≈ 39.1 µM) in the assay on Aspergillus niger [4]; 6.25 µg/mL (≈ 9.77 µM) with Escherichia coli; 25 µg/mL (≈ 39.1 µM) in the assay on Bacillus subtilis.

On to `COc1cc2c(cc1OC)-c1c(OCc3ccccc3)c(OC)cc3c1C(CC2)N(S(=O)(=O)c1ccccc1)CC3` (stereo not given), for which the half-inhibitory concentration (IC50) in the assay with Plasma [1] amounted to 12.7 µg/mL (≈ 22.1 µM). Also, in the assay on Plasma [2], the Ratio is listed as roughly 3. For the same molecule, the outcome in the assay with Macrophomina phaseolina, in the assay with Trichoderma reesei [3], with Escherichia coli and with Bacillus subtilis was inactive. Also, the MIC in the assay with Aspergillus niger [4] stood at 6.25 µg/mL (≈ 10.9 µM).

In the case of `CC1(C)S[C@@H]2[C@H](NC(=O)[C@H](N)c3ccccc3)C(=O)N2[C@H]1C(=O)O` [AMPICILLIN], the MIC in the assay with Escherichia coli was determined as 12.5 µg/mL (≈ 35.8 µM); in the assay with Bacillus subtilis, 25 µg/mL (≈ 71.5 µM).

The values above are taken from ChEMBL document CHEMBL6121033, “N-Arylsulfonylated C-Homoaporphines as a New Class of Antiplatelet and Antimicrobial Agents” (ACS Med Chem Lett, 2025).
